Only some compounds are listed: those with a hit (about 1.8% of all), similar ones and a draw of the others.
HKDC1 inh – HKDC1 hexokinase inhibitors, primary screen, biochemical, fluorescence, uHTS; inhibition, % at 20 µM; Q2TB90; AID 493160, 2011; recombinant HKDC1, G6PDH/diaphorase resazurin coupled fluorescence; 340,000 tested, 0.16% active;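 active means inhibition above about 35% when tested at 20 µM, limit read from the data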;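 further: plate controls were DMSO wells with enzyme for no effect and DMSO wells lacking enzyme for full effect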
Target sequence (Q2TB90 whole entry, looked up): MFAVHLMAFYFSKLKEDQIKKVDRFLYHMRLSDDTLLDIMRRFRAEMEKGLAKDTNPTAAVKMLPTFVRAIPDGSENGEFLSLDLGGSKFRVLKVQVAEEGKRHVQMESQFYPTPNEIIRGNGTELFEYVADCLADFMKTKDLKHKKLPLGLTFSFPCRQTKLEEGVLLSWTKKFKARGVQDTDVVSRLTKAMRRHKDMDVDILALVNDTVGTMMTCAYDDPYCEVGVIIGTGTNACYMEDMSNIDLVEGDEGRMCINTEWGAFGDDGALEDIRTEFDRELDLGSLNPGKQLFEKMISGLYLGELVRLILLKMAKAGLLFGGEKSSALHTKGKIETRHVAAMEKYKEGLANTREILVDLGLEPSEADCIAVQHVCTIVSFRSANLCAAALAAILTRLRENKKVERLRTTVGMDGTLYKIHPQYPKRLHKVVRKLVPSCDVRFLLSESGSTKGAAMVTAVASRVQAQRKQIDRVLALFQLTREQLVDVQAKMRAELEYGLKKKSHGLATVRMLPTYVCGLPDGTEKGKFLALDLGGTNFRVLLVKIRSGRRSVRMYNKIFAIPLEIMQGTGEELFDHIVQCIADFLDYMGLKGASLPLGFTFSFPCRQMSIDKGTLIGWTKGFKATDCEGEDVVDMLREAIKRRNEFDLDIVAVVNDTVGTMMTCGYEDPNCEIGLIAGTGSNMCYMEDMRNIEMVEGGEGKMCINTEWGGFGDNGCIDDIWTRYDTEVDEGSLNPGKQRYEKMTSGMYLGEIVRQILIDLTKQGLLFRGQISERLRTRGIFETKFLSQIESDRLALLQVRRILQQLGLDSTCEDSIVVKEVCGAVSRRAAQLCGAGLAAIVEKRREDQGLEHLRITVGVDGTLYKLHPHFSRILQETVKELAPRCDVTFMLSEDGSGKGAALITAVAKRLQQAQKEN
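Assay system – recombinant HKDC1 (HK5) hexokinase enzyme, produced in-house · Input – HKDC1 at 5 µg/mL · Reagent – glucose plus 1 mM ATP as hexokinase substrates · Timing – 90 min reaction incubation at room temperature, dark · Measured by – G6PDH/diaphorase-coupled fluorescence, 1 mM NADP, 100 µM resazurin, 525/613 nm · Benchmarks – DMSO-enzyme wells negative, buffer-substituted wells positive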
LMPTP inh – LMPTP phosphatase inhibitors, primary screen, biochemical, fluorescence intensity, uHTS; inhibition, % at 20 µM; 360,000 tested, 0.22% active; recombinant LMPTP-A, OMFP fluorogenic substrate;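 active means compounds that cut the enzyme signal by at least half of the control window in the single-dose screen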;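 further: plate controls were DMSO wells with enzyme plus substrate for no effect and substrate without enzyme for full effect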
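Assay system: LMPTP-A, protein tyrosine phosphatase of low molecular weight / Medium: pH 6.0 Bis-Tris buffer with DTT and Triton X-100 / Schedule: 50 min enzyme reaction at room temperature, protected from light / Measured by: endpoint fluorescence intensity from OMFP dephosphorylation / Read-out basis: % inhibition relative to no-enzyme and uninhibited control wells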
STEP block – STEP phosphatase inhibitors, primary screen, biochemical, fluorescence intensity, uHTS; Tyrosine-protein phosphatase non-receptor type 5 (Homo sapiens), P54829; recombinant STEP, OMFP fluorogenic substrate; inhibition, % at 20 µM; 360,000 tested, 0.25% active; AID 588621, 2011;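 active means inhibition at 20 µM, scaled per plate between control wells, above about 37%, limit read from the data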;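 further: 0% = DMSO with enzyme and substrate and 100% = substrate only without enzyme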
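Assay system: isolated STEP enzyme. Buffer or medium: pH 6.0 Bis-Tris with DTT and Tween 20. Also added: fluorogenic phosphatase substrate OMFP at 25 µM final. Dosing: 20 µM, 1% DMSO. Timing: 20 min reaction, room temperature, in the dark. Measured by: fluorescence intensity, excitation 480 nm, emission 540 nm. Evaluation: normalized % inhibition.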
Scp-1 inhibitor – Scp-1 phosphatase inhibitors, primary screen, biochemical, colorimetric, uHTS; Recombinant Scp1, phosphopeptide, malachite green phosphate absorbance; inhibition, % at 20 µM; 340,000 tested, 0.88% active; AID 493091, 2011;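 active means inhibition above about 50% at 20 µM, limit read from the data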;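 further: plate controls were DMSO wells with enzyme for no effect and wells lacking enzyme for full effect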
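Incubation: 45 min enzyme reaction at room temperature / System: truncated SCP-1 phosphatase (76-261aa) / Reagent: Phospho 17-mer peptide substrate / Buffer or medium: Acidic Tris acetate buffer with magnesium and detergent / Signal: absorbance at 630 nm / Doses: one concentration, 20 µM, with 1.0% DMSO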
DNMT1 inh – human DNMT1 methyltransferase inhibitors, primary screen, biochemical, molecular beacon, fluorescence, HinP1I cleavage, uHTS | DNA (cytosine-5)-methyltransferase 1 (Homo sapiens), P26358 | inhibition (reported as % activation of signal), % at 10 µM | 360,000 tested, 0.83% active | AID 588458, 2011; in the data active means inhibition above about 50%
SUMO1-SIM PPI – modulators of SUMO1 protein-protein interactions, primary screen, biochemical, uHTS; Small ubiquitin-related modifier 1 (Homo sapiens), P63165; SUMO1 binding to a labelled peptide, TR-FRET, 1 h; inhibition, % at 20 µM; 360,000 tested, 0.33% active; AID 602429, 2012; in the data active means inhibition above about 37%
Scp-1 conf – Scp-1 phosphatase inhibitors, retest, confirmation, biochemical, colorimetric, single concentration | shares compounds with Scp-1 inhibitor | recombinant SCP-1 catalytic domain, phosphate release, malachite green absorbance | inhibition, % at 20 µM | 2,500 tested, 61% active;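 further: plate controls were DMSO with enzyme for no effect and buffer wells lacking enzyme for full effect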
MG interference – colorimetric readout interference by compounds, confirmation, artefact control for Scp-1 inhibitor project, biochemical, single concentration | 2,500 tested, under 10 active | apparent inhibition (interference), % at 20 µM | AID 540313, 2011 | Colorimetric interference counterscreen, malachite green absorbance 630 nm | shares compounds with Scp-1 inhibitor;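 further: compounds added after enzyme reaction finished so only phosphate colour detection is probed; plate controls were DMSO wells with completed Scp-1 reaction for no effect and substrate wells lacking enzyme for full effect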
Scp-1 Tm shift – Scp-1 binding by thermal shift, confirmation, orthogonal assay for Scp-1 inhibitor project, biophysical, differential scanning fluorimetry | Recombinant SCP1, Sypro Orange thermal shift Tm | thermal shift relative to vanadate control, % at 40 µM | shares compounds with Scp-1 inhibitor | 1,500 tested, 25% active | AID 540329, 2011;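 active means substances whose mean melting-temperature shift, as a percentage of the reference inhibitor's shift, reaches about 5.3%, limit read from the data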;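 further: 0% = Tm of DMSO wells and 100% = Tm with sodium orthovanadate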
HKDC1 act conf – HKDC1 hexokinase activators, confirmation, biochemical, single concentration. shares compounds with HKDC1 inh. recombinant HKDC1, G6PDH/diaphorase resazurin fluorescence; active compounds read low. inhibition, % at 20 µM. 740 tested, 14% active. AID 504708, 2011;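 active means inhibition at or below a set negative limit, negative inhibition meaning the enzyme was activated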
DNMT1 interf DR – spectral interference with molecular beacon fluorescence, dose response, artefact control for DNMT1 inhibitor project, biochemical, fluorescent molecular beacon | shares compounds with DNMT1 inh | spectral interference counter-screen | IC50, µM | 200 tested, under 10 active | AID 602382, 2012; call rule not given here
DNMT1 confirm – DNMT1 methyltransferase inhibitor retest, confirmation, biochemical, molecular beacon, fluorescence, single concentration; 2,300 tested, 8% active; shares compounds with DNMT1 inh; DNMT1 molecular beacon HinP1I cleavage; inhibition, % at 10 µM;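 active means average inhibition of at least 30% in the single-concentration confirmation test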
Beacon interf – shows spectral interference in the DNMT1 beacon assay | shares compounds with DNMT1 inh | activation (fluorescence interference), % at 10 µM | AID 602387 | DNMT1 molecular beacon spectral interference counterscreen, fluorescence 485/520 | 2,300 tested, 1% active;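 active means activation of at least 30% at 10 µM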;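 further: DNMT1 catalytic domain with a HinP1I cleavage step and a FAM/dabcyl DNA beacon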
* = called active by the depositor; x = not tested or not shown.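 How the source made its calls, unless noted: active means inhibition of at least 30% at 20 µM; inactive means the rest.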

SMILES	HKDC1 inh	LMPTP inh	STEP block	Scp-1 inhibitor	DNMT1 inh	SUMO1-SIM PPI	Scp-1 conf	MG interference	Scp-1 Tm shift	DNMT1 confirm	Beacon interf	others
Cc1ccc(S(=O)(=O)c2cc3c(=O)n4ccccc4nc3n(Cc3ccco3)c2=N)cc1	12.7	25.3	4.8	65.7*	69.0*	4.3	13.7	5.0	x	1.3	-1.5
Cc1cccc(OCCOCCN2CCNCC2)c1C	3.8	-3.3	-2.5	0.0	16.7	-2.3	x	x	x	x	x
COC(=O)c1c(NC(=O)COC(=O)c2ccc(NC(=O)CC#N)cc2)sc2c1CCCCC2	5.8	74.1*	9.9	75.7*	103.5*	70.8*	71.2*	-10.1	13.9*	27.3	-3.3	DNMT1 interf DR=>99
COc1ccc(NC(=O)/C(C#N)=C/c2ccc(Br)o2)cc1	-11.0	22.7	6.3	76.7*	99.1*	1.3	55.6*	-14.0	5.5*	1.3	1.4
COc1ccc(CNC(=O)Cn2cnc3c(=O)n(C)c(=O)n(C)c32)cc1	-6.2	-0.8	0.3	-6.5	0.8	1.8	-6.5	-8.4	x	x	x
Oc1ccc(/C=N/NC(=S)Nc2cccnc2)c(O)c1	-40.3	-1.5	-2.5	-10.4	-6.4	-5.4	x	x	x	x	x	HKDC1 act conf=14.6
Cc1ccc(C=C2C(=O)c3ccccc3C2=O)o1	6.8	1.5	2.4	55.4*	69.7*	-13.0	58.5*	-17.2	6.2*	2.6	2.0
O=C(N/N=C/C=C/c1ccco1)c1ccncc1	-3.0	-0.3	-0.5	2.3	-2.5	-9.6	x	x	x	x	x
Cn1c(=O)c2[nH]c(-c3ccc(S(=O)(=O)O)cc3)nc2n(C)c1=O	-4.5	-0.3	2.0	-8.8	2.6	-1.3	x	x	x	x	x
Cc1cc2c(ncn2Cc2ccccc2)c([N+](=O)[O-])c1C	-0.2	0.0	-1.4	-5.2	-0.4	0.1	x	x	x	x	x
O=C1CCCN1CCCNC(=S)Nc1ccccc1Cl	-4.6	-0.8	4.8	-5.2	3.2	0.5	1.0	3.1	x	x	x
O=C(NCc1ccc(F)cc1)C1CC(=O)N(CCc2ccccc2)C1 (stereo not drawn)	-4.4	0.4	4.0	-10.1	1.9	-1.3	-6.5	-11.2	x	x	x
COc1cc(/C=C(\C#N)c2nc3ccc(C)cc3[nH]2)c([N+](=O)[O-])cc1OC	5.0	1.4	-0.4	-4.8	-7.9	-19.0	x	x	x	x	x
COc1ccc(C(=O)N/N=C/c2ccc(OC(=O)c3cccc4ccccc34)c([N+](=O)[O-])c2)cc1	-2.1	7.0	7.4	91.8*	53.1*	-15.8	65.1*	-24.7	6.6*	5.0	0.0
O=C(/C=C/c1ccco1)N(c1ccccn1)c1ccccn1	7.2	14.8	26.3	65.0*	96.8*	18.9	69.2*	-5.7	6.3*	5.6	-3.4
Cc1cc(-c2ccccc2)nc2c(Br)c(C(=O)O)nn12	5.7	1.8	12.9	94.8*	52.3*	4.6	61.3*	-19.4	8.2*	1.9	5.5
Nc1ccc2nc3c(=O)n(C4CCCCC4)c(=O)[nH]c3nc2c1	20.4	-1.7	-59.5	-9.0	33.7	-20.9	x	x	x	x	x
CC(C)CNC1=C(C(=S)Nc2ccccc2)C(=O)CC(C)(C)C1	-11.3	0.2	-2.7	-3.9	2.5	0.9	x	x	x	x	x
O=C(NCC(=O)N1CCCCCC1)c1ccc(Cl)cc1	0.8	0.7	0.4	-7.3	1.6	-1.6	x	x	x	x	x
COc1ccc(C2=NOC(C(=O)Nc3ccc4c(c3)OCO4)C2)cc1OC (stereo not drawn)	-1.8	1.0	-0.5	-6.7	-17.8	-4.3	x	x	x	x	x
CCOC(=O)c1ccccc1NC(=S)N1CCN(C(=O)c2ccco2)CC1	-2.8	0.9	3.2	-1.4	2.5	0.7	x	x	x	x	x
COc1ccc2c(c1)C(=NNC(=O)c1ccccn1)c1cc(OC)ccc1-2	42.4*	29.2	31.3	81.2*	88.3*	10.3	61.7*	-12.6	0.0	1.8	-3.5	HKDC1 act conf=-13.5
COCCNC(=O)C1(C)CCCN(C(=O)c2cc(F)ccc2C)C1 (stereo not drawn)	x	-3.1	-0.3	x	9.3	3.6	x	x	x	x	x
Cc1cc(/C=C\c2nc(O)c([N+](=O)[O-])c(=O)[nH]2)c(C)n1-c1ccccc1	8.2	13.5	9.1	67.8*	74.4*	18.3	70.9*	-6.8	3.9	7.1	3.8
COC(=O)N/N=C/c1ccc(OC(=O)/C=C/c2ccco2)cc1	-6.2	4.9	5.6	55.5*	52.8*	-12.5	9.4	-21.1	x	2.8	5.9

Screening data as filed in PubChem.
